In ChEMBL document CHEMBL4014336 (J Med Chem, 2017):

What was measured:
[1] = Metabolic stability in human liver microsomes assessed as UGT-mediated glucuronidation of compound by measuring half life in presence of UDPGA; assay type: ADME
Method in brief: (§1)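 Liver microsomal glucuronidation incubations in the presence of UDPGA; parent half-life determined.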

[2] = tested on: Plasma; assay: Fraction unbound in cynomolgus monkey plasma at 1 mg/kg after 24 hrs; assay type: ADME, organism-based, Macaca fascicularis; conditions: in vivo
[3] = tested on: HepG2; assay: Cytotoxicity against human HepG2 cells at 80 uM; assay type: cell-based; conditions: hepg2, 80 µM
Method in brief: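 HepG2 cells exposed at 80 μM; cytotoxicity assessed.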

[4] = Volume of distribution at steady state in mouse at 5 mg/kg, iv; assay type: ADME, organism-based; conditions: in vivo, read-out: Vdss
[5] = tested on: Mus musculus; assay: In vivo inhibition of 11beta-HSD1 in po dosed non-fasting diet-induced obese mouse assessed as decrease in corticosterone excursion in plasma pretreated for 60 mins followed by DHC administration measured up to 120 mins by enzyme immunosorbent assay; assay type: functional
Method in brief: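 Nonfasting diet-induced obese male mice, groups of n = 6 matched for body weight; tail bleed at −60 min, then oral vehicle (0.5% Methocel, 0.1% Tween 80 in water) or drug. At 60 min, bleed and oral DHC 10 mg/kg. Bleeds at 30, 60 and 120 min post-DHC. Plasma corticosterone measured by enzyme immunosorbent assay; drug levels in terminal bleed.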

[6] = Total plasma clearance in mouse at 5 mg/kg, iv; assay type: ADME, organism-based
[7] = tested on: Mus musculus; assay: In vivo inhibition of 11beta-HSD1 in po dosed non-fasting diet-induced obese mouse assessed as plasma concentration required to show decrease in corticosterone excursion pretreated for 60 mins followed by DHC administration measured up to 120 mins by enzyme immunosorbent assay; assay type: functional, organism-based
Method in brief: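 Nonfasting diet-induced obese male mice, groups of n = 6 matched for body weight. Tail bleed at −60 min, then oral dosing with vehicle (0.5% Methocel, 0.1% Tween 80 in water) or drug. DHC 10 mg/kg given orally 60 min later. Bleeds at 30, 60 and 120 min after DHC. Plasma corticosterone measured by enzyme immunosorbent assay. Drug levels measured in terminal bleed samples.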

[8] = target: 11-beta-hydroxysteroid dehydrogenase type 2 (Homo sapiens, UniProt P80365); assay: Inhibition of human 11beta-HSD2 up to 30 uM
Method in brief: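 Human 11β-HSD2 counter-screen in vitro; compound tested up to 30 μM.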

[9] = target: Cytochrome P450 2E1 (Homo sapiens, UniProt P05181); assay: Inhibition of CYP2E1 (unknown origin); assay type: ADME
[10] = tested on: Rattus norvegicus; assay: Apparent elimination half life in rat at […], iv; assay type: ADME, organism-based; conditions: in vivo
[11] = tested on: Cynomolgus monkey; assay: Toxicity in cynomolgus monkey assessed as HPA axis activation by measuring DHEA level at 1 to 10 mg/kg for 7 days; assay type: organism-based, Macaca fascicularis; conditions: in vivo, 168 h
[12] = Metabolic stability in cynomolgus monkey liver microsomes assessed as UGT-mediated glucuronidation of compound by measuring half life in presence of UDPGA; assay type: ADME, Macaca fascicularis; method in brief: as §1
[13] = AUC (0 to 24 hrs) in rat at […], iv; assay type: ADME, organism-based; design: time < 24 hr, dose 7.7 mg/kg, route intravenous; conditions: in vivo
[14] = tested on: Plasma; assay: Drug metabolism in dog plasma assessed as ketone A formation at 1 mg/kg, iv; assay type: ADME, organism-based, Canis lupus familiaris; conditions: in vivo
[15] = target: Cytochrome P450 3A4 (Homo sapiens, UniProt P08684); assay: Inhibition of CYP3A4 (unknown origin); assay type: ADME
[16] = target: 11-beta-hydroxysteroid dehydrogenase type 2 (Mus musculus, UniProt P51661); assay: Inhibition of mouse 11beta-HSD2
[17] = Permeability from apical to basolateral side in human Caco2 cells; assay type: ADME, cell-based; conditions: Caco-2, read-out: permeability
[18] = Oral bioavailability in cynomolgus monkey at 3 mg/kg; assay type: ADME, organism-based, Macaca fascicularis; conditions: in vivo
[19] = Apparent elimination half life in mouse at 5 mg/kg, iv; assay type: ADME, organism-based; conditions: in vivo, read-out: betat1/2(app) (converted)
[20] = AUC (0 to 24 hrs) in cynomolgus monkey at 1 mg/kg, iv; assay type: ADME, organism-based, Macaca fascicularis; design: dose 1 mg/kg, time < 24 hr, route intravenous; conditions: in vivo
[21] = tested on: Liver; assay: Metabolic stability in mouse liver microsomes assessed as parent compound remaining after 10 mins; assay type: ADME, microsome; conditions: microsomes, 10 min
Method in brief: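 Parent compound remaining after a 10 min incubation with human, mouse or rat liver microsomes.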

[22] = Protein binding in human plasma; assay type: ADME, cell-free; conditions: read-out: PPB (converted)
[23] = tested on: Rattus norvegicus; assay: Toxicity in rat assessed as hypokalemia at 300 mg/kg for 2 weeks; assay type: organism-based; conditions: in vivo, 336 h
Method in brief: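 Exploratory rat toxicology study lasting 2 weeks, with 300 mg/kg as the highest dose given. The study assessed hypokalemia, plasma volume expansion, hypertension and renal toxicity.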

[24] = AUC (0 to 24 hrs) in rat at 300 mg/kg; assay type: ADME, organism-based; design: dose 300 mg/kg, time < 24 hr; conditions: in vivo
[25] = tested on: Cynomolgus monkey; assay: Toxicity in cynomolgus monkey assessed as HPA axis activation by measuring DHEAS level at 1 to 10 mg/kg for 7 days; assay type: organism-based, Macaca fascicularis; conditions: in vivo, 168 h
[26] = Inhibition of cynomolgus monkey 11beta-HSD2; design: species or system Macaca fascicularis
[27] = Metabolic stability in mouse liver microsomes assessed as UGT-mediated glucuronidation of compound by measuring half life in presence of UDPGA; assay type: ADME; method in brief: as §1

Cytochrome P450 3A4, sequence (P08684 whole entry): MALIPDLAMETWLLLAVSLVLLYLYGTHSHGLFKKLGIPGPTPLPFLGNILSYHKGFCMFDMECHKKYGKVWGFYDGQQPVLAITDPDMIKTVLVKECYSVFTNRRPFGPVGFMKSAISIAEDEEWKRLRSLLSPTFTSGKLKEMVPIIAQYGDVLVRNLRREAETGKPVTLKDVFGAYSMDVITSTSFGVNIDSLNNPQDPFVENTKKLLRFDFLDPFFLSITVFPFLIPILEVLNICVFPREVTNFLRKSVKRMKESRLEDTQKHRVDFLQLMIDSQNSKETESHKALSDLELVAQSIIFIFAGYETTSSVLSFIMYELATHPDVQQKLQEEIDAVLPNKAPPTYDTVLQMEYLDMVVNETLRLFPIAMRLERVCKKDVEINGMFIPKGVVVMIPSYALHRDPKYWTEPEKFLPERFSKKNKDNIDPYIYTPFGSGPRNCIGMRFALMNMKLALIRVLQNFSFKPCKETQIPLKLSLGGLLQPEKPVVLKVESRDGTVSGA
11-beta-hydroxysteroid dehydrogenase type 2 (Mus musculus, UniProt P51661), sequence (P51661 whole entry): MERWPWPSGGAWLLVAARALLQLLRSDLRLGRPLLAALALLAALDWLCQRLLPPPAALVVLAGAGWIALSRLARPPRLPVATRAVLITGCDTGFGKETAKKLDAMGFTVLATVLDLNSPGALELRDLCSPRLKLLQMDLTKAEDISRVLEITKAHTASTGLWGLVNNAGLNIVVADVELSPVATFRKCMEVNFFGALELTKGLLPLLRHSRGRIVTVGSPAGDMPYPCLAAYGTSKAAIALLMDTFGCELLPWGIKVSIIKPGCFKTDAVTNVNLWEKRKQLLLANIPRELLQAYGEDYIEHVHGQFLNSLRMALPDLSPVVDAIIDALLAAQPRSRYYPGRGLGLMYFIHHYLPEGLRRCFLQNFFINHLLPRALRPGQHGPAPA
11-beta-hydroxysteroid dehydrogenase type 2 (Homo sapiens, UniProt P80365), sequence (P80365 whole entry): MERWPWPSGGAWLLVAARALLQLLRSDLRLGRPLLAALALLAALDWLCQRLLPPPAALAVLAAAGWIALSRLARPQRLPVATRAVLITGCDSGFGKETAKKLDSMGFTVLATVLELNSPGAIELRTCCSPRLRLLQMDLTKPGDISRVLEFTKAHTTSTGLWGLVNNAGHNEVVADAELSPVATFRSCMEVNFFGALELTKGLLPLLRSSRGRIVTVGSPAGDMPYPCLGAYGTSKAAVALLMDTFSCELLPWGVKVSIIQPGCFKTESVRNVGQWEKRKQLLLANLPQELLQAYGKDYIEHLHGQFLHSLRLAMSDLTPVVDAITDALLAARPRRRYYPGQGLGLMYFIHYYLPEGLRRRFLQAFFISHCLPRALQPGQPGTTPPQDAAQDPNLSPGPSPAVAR
Cytochrome P450 2E1, sequence (P05181 whole entry): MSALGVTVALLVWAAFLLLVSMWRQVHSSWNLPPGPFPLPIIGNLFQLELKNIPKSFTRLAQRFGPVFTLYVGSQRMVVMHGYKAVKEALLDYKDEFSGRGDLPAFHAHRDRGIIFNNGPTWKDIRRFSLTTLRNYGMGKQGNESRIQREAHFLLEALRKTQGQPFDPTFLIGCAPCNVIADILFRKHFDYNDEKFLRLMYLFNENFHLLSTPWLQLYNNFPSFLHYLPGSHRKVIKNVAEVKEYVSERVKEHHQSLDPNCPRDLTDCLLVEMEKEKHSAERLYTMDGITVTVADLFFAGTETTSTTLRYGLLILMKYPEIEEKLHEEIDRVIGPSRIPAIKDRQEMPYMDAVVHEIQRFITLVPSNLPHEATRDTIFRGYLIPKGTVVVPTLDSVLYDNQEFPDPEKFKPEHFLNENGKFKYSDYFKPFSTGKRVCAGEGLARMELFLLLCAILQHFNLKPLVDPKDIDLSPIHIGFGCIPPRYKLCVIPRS

Structure (SMILES): O=C(CC1(c2ccccc2)C2CC3CC1CC(C2)C3O)N1CC(O)C1 (stereo in doubt; form 2)
- half-life [1]: > 3.33 h
- Cp(f) [2]: 2 nM
- Activity [3]: Non-Toxic
- Vd [4]: 2 L/kg
- ED50 [5]: 8.6 mg/kg
- clearance [6]: 50 mL/min/kg
- EC50 [7]: 0.85 µM
- inhibition (INH) [8]: Not Active
- IC50 [9]: > 40 µM
- betat1/2(app) [10]: 3 h
- Activity [11]: Non-Toxic
- half-life [12]: > 3.33 h
- AUC(0-t) at 24 h [13]: 6 µM·h
- Drug metabolism [14]: Metabolite_Detected
- IC50 [15]: > 40 µM
- IC50 [16]: 7.9 µM
- Papp A→B [17]: 10.5 ×10⁻⁶ cm/s
- bioavailability [18]: 57%
- half-life [19]: 2 h
- AUC(0-t) at 24 h [20]: 2.3 µM·h
- Stability [21]: 80%
- fraction unbound [22]: 0.46
- Activity [23]: Non-Toxic
- AUC(0-t) at 24 h [24]: ≤ 650 µM·h
- Activity [25]: Non-Toxic
- IC50 [26]: 48 µM
- half-life [27]: > 3.33 h
